Experiments:
[1] = folding enthalpy; higher = less favourable; fluorescence melt of hairpins on a sequencing array, two-state fit; conditions: sodium 0.088 M
How it was run: (§1)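 To match UV melts, fitted temperatures were raised by 9.35 °C. These fits were bootstrapped two-state models that gave melting temperature and folding enthalpy, combined by inverse variance over four replicates. The input was normalised Cy3 fluorescence of library hairpins with annealed Cy3 and quencher oligos on a sequenced MiSeq flow cell, imaged in 50 mM Na-HEPES pH 8.0, 25 mM NaCl in 2.5 °C steps up to 60 °C.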

[2] = melting temperature; fluorescence melt of hairpins on a sequencing array, two-state fit, raised by 9.35 °C to match UV melts; conditions: sodium 0.088 M
How it was run: as §1

Row | Sequence | folding enthalpy [1] [kcal/mol] | Tm [2] [°C]
1 | GATCTCTGCGAGATC ((((((...)))))) | -19.3 | 52.8
2 | GATCTCTGCTGAGATC ((((((....)))))) | -45.9 | 53.7
3 | GATCTCTTCCGAGATC ((((((....)))))) | -37 | 52.3
4 | GATCTCTTCGAGATC ((((((...)))))) | -36.9 | 55.4
5 | GATCTGAAAAGATC (((((....))))) | -28.2 | 45.6
6 | GATCTGAAATCAGATC ((((((....)))))) | -36.1 | 45.1
7 | GATCTGAACACAGATC ((((((....)))))) | -34.7 | 48.4
8 | GATCTGAATTCAGATC ((((((....)))))) | -41.6 | 50.2
9 | GATCTGACCCCAGATC ((((((....)))))) | -34.3 | 45.8
10 | GATCTGACCGCAGATC ((((((....)))))) | -27.4 | 48
11 | GATCTGACGGCAGATC ((((((....)))))) | -49.4 | 51.4
12 | GATCTGACTCAGATC ((((((...)))))) | -33.7 | 46.8
13 | GATCTGAGACAGATC ((((((...)))))) | -42.3 | 46.8
14 | GATCTGAGGCCAGATC ((((((....)))))) | -35.8 | 47.1
15 | GATCTGAGTCAGATC ((((((...)))))) | -36.5 | 47.5
16 | GATCTGATATCAGATC ((((((....)))))) | -40.1 | 51
17 | GATCTGATGCAGATC ((((((...)))))) | -34.5 | 48
18 | GATCTGATGTCAGATC ((((((....)))))) | -53.1 | 49.1
19 | GATCTGATTTCAGATC ((((((....)))))) | -34.4 | 51.4
20 | GATCTGCAAGCAGATC ((((((....)))))) | -40.2 | 57.6
21 | GATCTGCACCAGATC ((((((...)))))) | -41.8 | 47.9
22 | GATCTGCAGCAGATC ((((((...)))))) | -35 | 49.2
23 | GATCTGCAGTCAGATC ((((((....)))))) | -34.5 | 49.2
24 | GATCTGCCACCAGATC ((((((....)))))) | -35.1 | 48.7

Row | Sequence | folding enthalpy [1] [kcal/mol] | Tm [2] [°C]
25 | GATCTGCCTCCAGATC ((((((....)))))) | -32.6 | 46.3
26 | GATCTGCCTGCAGATC ((((((....)))))) | -43.3 | 62.6
27 | GATCTGCTACAGATC ((((((...)))))) | -29.6 | 49.6
28 | GATCTGCTATCAGATC ((((((....)))))) | -35.3 | 49.6
29 | GATCTGCTGGCAGATC ((((((....)))))) | -43.6 | 62.5
30 | GATCTGCTTGCAGATC ((((((....)))))) | -40.1 | 67.3
31 | GATCTGGAACAGATC ((((((...)))))) | -37.7 | 58.8
32 | GATCTGGAACCAGATC ((((((....)))))) | -38.5 | 53.9
33 | GATCTGGACTCAGATC ((((((....)))))) | -46.3 | 53.1
34 | GATCTGGCCCAGATC ((((((...)))))) | -35.1 | 49.7
35 | GATCTGGCCCCAGATC ((((((....)))))) | -49.3 | 52.9
36 | GATCTGGCCTCAGATC ((((((....)))))) | -41.7 | 51.7
37 | GATCTGGCTCCAGATC ((((((....)))))) | -39.4 | 53.1
38 | GATCTGGGAAACCGGATC ((((.((....)).)))) | -44.8 | 49.8
39 | GATCTGGGACCAGATC ((((((....)))))) | -43.4 | 54.7
40 | GATCTGGGGACAGATC ((((((....)))))) | -31.4 | 54.3
41 | GATCTGGGGCAGATC ((((((...)))))) | -29.4 | 46.5
42 | GATCTGGGGCCAGATC ((((((....)))))) | -47.6 | 50.5
43 | GATCTGGGTCCAGATC ((((((....)))))) | -42.5 | 52.7
44 | GATCTGGTCCAGATC ((((((...)))))) | -33.4 | 50.8
45 | GATCTGGTCCCAGATC ((((((....)))))) | -39.6 | 54.1
46 | GATCTGGTCGCAGATC ((((((....)))))) | -24.9 | 52.4
47 | GATCTGGTGGCAGATC ((((((....)))))) | -33.9 | 50.1
48 | GATCTGGTTACAGATC ((((((....)))))) | -40.1 | 59.1

Row | Sequence | folding enthalpy [1] [kcal/mol] | Tm [2] [°C]
49 | GATCTGTAATCAGATC ((((((....)))))) | -37.6 | 48.2
50 | GATCTGTACCCAGATC ((((((....)))))) | -36.4 | 47.5
51 | GATCTGTAGGCAGATC ((((((....)))))) | -45 | 51.9
52 | GATCTGTATACAGATC ((((((....)))))) | -40.8 | 54.3
53 | GATCTGTATCCAGATC ((((((....)))))) | -40.3 | 47.4
54 | GATCTGTATTCAGATC ((((((....)))))) | -36.3 | 50.4
55 | GATCTGTCACAGATC ((((((...)))))) | -36.2 | 50.6
56 | GATCTGTCCCCAGATC ((((((....)))))) | -37.5 | 47.9
57 | GATCTGTCCGCAGATC ((((((....)))))) | -43.6 | 52.9
58 | GATCTGTCCTCAGATC ((((((....)))))) | -46.8 | 51
59 | GATCTGTCGCCAGATC ((((((....)))))) | -37.6 | 50.1
60 | GATCTGTCTTCAGATC ((((((....)))))) | -38.7 | 51.4
61 | GATCTGTGAGCAGATC ((((((....)))))) | -40 | 55
62 | GATCTGTGGCCAGATC ((((((....)))))) | -33.9 | 50.4
63 | GATCTGTTATCAGATC ((((((....)))))) | -39.8 | 50.7
64 | GATCTGTTCTCAGATC ((((((....)))))) | -41.3 | 51.5
65 | GATCTTAACTAAGATC ((((((....)))))) | -32.5 | 44
66 | GATCTTAATAAAGATC ((((((....)))))) | -28.5 | 40.9
67 | GATCTTAATGAAGATC ((((((....)))))) | -27.5 | 39.5
68 | GATCTTAGCAAAGATC ((((((....)))))) | -30.9 | 42.4
69 | GATCTTAGCTAAGATC ((((((....)))))) | -43.9 | 48.5
70 | GATCTTAGTCAAGATC ((((((....)))))) | -31.4 | 42.2
71 | GATCTTATATAAGATC ((((((....)))))) | -34.1 | 44.9
72 | GATCTTATCAAGATC ((((((...)))))) | -29.7 | 46

Reference: the array DNA melting data of Ke et al. (doi:10.1101/2024.01.08.574731)
